Source: PubChem BioAssay AID504383 (The Scripps Research Institute Molecular Screening Center, 2011)
The whole screen tested about 2,500 compounds, of which about 1,200 (48%) were called active. The set was probably picked from earlier hits. The list shows a part of the results. A number with no mark means an inactive call.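 How the source made its calls: active means mean activation above the low control average plus 3 SD, as set in the primary screen (cut at about 12% in these data); inactive means the rest.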

Target: Troponin I, cardiac muscle (Homo sapiens) + Troponin T, cardiac muscle (Homo sapiens) + Troponin C, slow skeletal and cardiac muscles (Homo sapiens) (UniProt P19429+P45379+P63316)
Assay: calcium sensitizers of cardiac thin filaments – biochemical, IANBD-TnC fluorescence, triplicate, confirmation (AID 504383);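 further: 0% = DMSO at 0.472 mM calcium and 100% = DMSO at 2.9 mM calcium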
Conditions: IANBD-labeled cardiac RTF, Ca2+ sensitivity fluorescence; at 7.2 µM; stronger effect = higher value; scaled from EC20 to saturating calcium; tested at EC20 calcium, 0.472 mM
How it was run: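 Material: labelled regulated thin filaments; Reagent: 0.472 mM calcium; Incubation: 15 min compound incubation with filaments at 25 °C; Detection: filament fluorescence intensity; Evaluation: fluorescence increase normalised to calcium controls; Benchmarks: low control EC20 calcium, high control EC100 calcium.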

SMILES | activation
O=c1[nH]c2ccccc2nc1/C=C(\O)c1cccs1 | 11.4%
CC(=O)Nc1ccc(Nc2c3c4c(cccc4n(C)c2=O)C(=O)c2ccccc2-3)cc1 | 26.1% (active)
CN(C)CCN(C)Cc1c2ccccc2c(CN(C)CCN(C)C)c2ccccc12 | 27.7% (active)
Oc1cccc(Nc2nc(O)c(/C=C3\C=Nc4ccccc43)s2)c1 | 127% (active)
O=C1c2cccc3cccc(c23)C(=O)N1CC1CCN(S(=O)(=O)c2ccc(F)cc2)CC1 | 134% (active)
Cc1ccc(N=Cc2sc(O)c3ccccc23)c(C)c1 | 7.52%
CCC[C@@H](CN1CCC[C@H]1CN1C(N)=NC[C@@H]1Cc1ccccc1)N1C[C@@H](Cc2ccccc2)N(CCCC2CCCC2)C1=N | 38.3% (active)
NC(=O)C1CCN(c2ccc3c(c2)S(=O)(=O)c2ccccc2C3=O)CC1 | 5.74%
O=C1N/C(=C\c2ccsc2)C(=O)N1Cc1ccc(F)cc1 | 4.06%
CCN1/C(=C/C=C/c2oc3ccc(-c4ccccc4)cc3[n+]2CC)Oc2ccc(-c3ccccc3)cc21 | 6.07%
Cc1ccc(-n2nc(C)c(=O)c(-c3ccccc3)c2NC(=O)c2cccs2)cc1 | 11.8% (active)
CN(C)c1ccc(/C=C2\SC(=O)N(CC(O)Cn3c4ccccc4c4ccccc43)C2=O)cc1 (stereo unspecified) | 14.3% (active)
Cn1ncc(N=Cc2c(O)ccc3ccccc23)c1C(=O)Nc1cccc(Cl)c1 | 8.95%
Cc1c2c(n3c(nc4ccccc43)c1C#N)N(CCN1CCOCC1)CC2 | 10%
COCCCn1c(=O)/c(=C\c2ccccc2OC(C)C)s/c1=C(/C#N)C(=O)Nc1ccc(C(=O)O)cc1 | 8.94%
O=C(O)CSc1ncnc2scc(-c3ccc(Br)cc3)c12 | 11.7% (active)
Cc1cc(/C=C2/C(=O)N(C)C(=S)N2C)ccc1N1CCCC1 | 106% (active)
O=C(N/N=C/c1c(O)ccc2ccccc12)c1cccc(C(F)(F)F)c1 | 164% (active)
COc1cc(C2C3CN(C)CC=C3C(C#N)=C(N)C2(C#N)C#N)ccc1OC(C)C (stereo unspecified) | 49.2% (active)
Cc1ccc(-c2nc3sc(C#N)c(N)n3c(=O)c2C#N)cc1 | 6.97%
Fc1ccc(CNCc2ccc(Br)cc2)cc1 | 10.4%
CCC(CC)c1nc(C#N)c(NC(C)c2ccccc2)o1 (stereo unspecified) | 3.34%
O=C(COC(=O)Cn1cnc2ccccc21)Nc1cccc2c1C(=O)c1ccccc1C2=O | 25.4% (active)

SMILES | activation
CC(=O)Nc1ccccc1 | 6.06%
COc1cccc2c1C(=O)c1c(O)c3c(c(O)c1C2=O)CC(O)(C(C)=O)CC3OC1CC(N(C)C)C(O)C(C)O1 (stereo unspecified) | 6.16%
COc1ccc(/C(O)=C2\C(=O)C(=O)N(Cc3ccco3)C2c2cc(OC)ccc2OC)cc1 (stereo unspecified) | 10.9%
Cc1ccc(C)c(S(=O)(=O)N2CCCC2CNC(=O)C(=O)NC2CC2)c1 (stereo unspecified) | 5.98%
O=C(COC(=O)/C=C/c1ccccc1[N+](=O)[O-])NNC(=O)c1ccc(F)cc1 | 9.23%
Cc1ccccc1Nc1nnc(SCC(=O)c2cc3ccccc3o2)s1 | 6.8%
COc1cccc(F)c1C(=O)NC(=O)Nc1ccc2nc(C)oc2c1 | 252% (active)
CSC(=NCc1ccco1)NC#N | 5.56%
COc1ccc2[nH]c(C(=O)N3CCC(Cc4ccccc4)CC3)cc2c1 | 13.6% (active)
CCOC(=O)/C(=C/C1=CC(=C/N(C)C)/C(=O)O1)C(C)=O | 87.4% (active)
COc1ccc(/C=N/NC(=O)C(Cc2c[nH]c3ccccc23)NC(=O)OCC(C)C)cc1[N+](=O)[O-] (stereo unspecified) | 7.99%
CNc1c2cccc(C)c2nc2c(C(=O)NCCN(C)C)cccc12 | 0.42%
CCN(CC)c1ccc(/C=C/C(=O)C2C(=O)C=C(C)OC2=O)cc1 (stereo unspecified) | 3.69%
Nc1c(S(=O)(=O)c2ccccc2)c2nc3ccccc3nc2n1Cc1ccco1 | 79.2% (active)
COc1ccc(N/C=C2\C(=O)CCc3c2oc2cc(Cl)c(O)c(Cl)c32)cc1 | 47.7% (active)
COCCn1c(SCC(=O)Nc2ccc(NC(=O)c3ccco3)c(OC)c2)nc2ccccc2c1=O | 14.4% (active)
COC(=O)c1ccc(NC(=O)c2snnc2-c2ccccc2)cc1 | 11.7% (active)
Cc1ccc(S(=O)(=O)NCCCCCC(=O)Nc2ccccc2C)cc1 | 34.1% (active)
CC(C)(C)OC(=O)N1CC=C2C(C#N)=C(N)C(C#N)(C#N)C(c3cccs3)C2C1 (stereo unspecified) | 8.81%
N#C/C(=C\c1ccc(N2CCOCC2)o1)C(=O)NCC1CCCO1 (stereo unspecified) | -0.28%
O=S(=O)(CCN(CCS(=O)(=O)C(F)(F)F)CC1CCCO1)C(F)(F)F (stereo unspecified) | 17.5% (active)
O=C1c2ccccc2-c2onc3ccc(N4CCCC4)c1c23 | 9.75%
Cc1ccc(C)c(N2CCN(C(=O)c3cc4ccccn4n3)CC2)c1 | 21.1% (active)
